Bioassay records from PubChem BioAssay.
STAT1 act = STAT1 signaling activators, primary screen, cell-based, HTS, luciferase reporter; NIH 3T3 STAT1-luciferase reporter, IFN-gamma, luminescence; 100% = IFN-gamma alone, no compound; activation (% of control), % at 5.5 µM; 200,000 compounds, 2.6% hits; AID 932, 2007;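 active means activation above the screen-wide mean activation plus 3 SD, cut at about 130% in these data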
STAT1 inh = STAT1 signaling inhibitors, primary screen, cell-based, HTS, luciferase reporter. NIH 3T3 STAT1-luciferase reporter, IFN-gamma, luminescence. inhibition, % at 5.5 µM. 200,000 compounds, 0.35% hits. AID 920, 2007;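 active means inhibition above a set limit, the mean inhibition across all tested compounds plus 3 SD, cut at about 34% in these data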
FLuc stim CS = FLuc activators, initial screening, artefact control for FLuc-dependent activation tests, biochemical, ATPlite luminescence | Luciferin 4-monooxygenase (Photinus pyralis), P08659 | ATPlite luciferase biochemical, 10 min; 0 = ATP-free wells, 1 = DMSO control | activation factor at 10 µM | 200,000 tested, under 10 active | AID 1027, 2008;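 active means luciferase activation factor, scaled between plate controls, of at least 2 with compound at 10 µM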
Target sequence (P08659 whole entry, looked up): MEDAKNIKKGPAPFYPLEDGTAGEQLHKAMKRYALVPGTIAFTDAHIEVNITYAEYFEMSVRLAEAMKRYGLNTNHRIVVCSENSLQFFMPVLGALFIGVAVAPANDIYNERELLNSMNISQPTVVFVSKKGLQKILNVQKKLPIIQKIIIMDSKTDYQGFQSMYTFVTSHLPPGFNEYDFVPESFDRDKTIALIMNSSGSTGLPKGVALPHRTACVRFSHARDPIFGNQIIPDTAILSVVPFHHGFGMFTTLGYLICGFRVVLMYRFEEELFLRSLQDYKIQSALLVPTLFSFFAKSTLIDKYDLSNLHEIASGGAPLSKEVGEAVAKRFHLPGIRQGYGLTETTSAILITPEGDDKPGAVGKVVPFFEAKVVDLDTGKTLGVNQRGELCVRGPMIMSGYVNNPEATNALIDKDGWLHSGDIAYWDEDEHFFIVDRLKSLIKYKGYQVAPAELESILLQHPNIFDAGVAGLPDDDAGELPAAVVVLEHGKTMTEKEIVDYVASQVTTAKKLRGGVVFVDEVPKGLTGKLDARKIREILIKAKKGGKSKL
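Material: luciferase plus luciferin reagent, cell-free. Medium: PBS buffer for ATP. Also added: ATP substrate, dispensed from a 10.24 µM working solution in PBS. Doses: test compounds dosed from 2 mM stocks in 100% DMSO. Incubation: 10 min post-reagent at room temperature. Technique: light output (luminescence). Read-out basis: luminescence gain marking luciferase activators.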
STAT3 act = IL-6 driven STAT3 reporter potentiators, primary screen, U3A cells, luciferase, luminescence, MLSCN library | IL-6 STAT3-luciferase reporter; 100% = signal with IL-6 EC80 alone | AID 871, 2007 | 190,000 compounds, 0.91% hits | activation (% of control), % at 5.6 µM;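 active means activation above the screen-wide mean of compound activation plus 3 SD, cut at about 130% in these data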
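Detection: reporter luminescence signal / Assay system: STAT1-lacking human U3A cells, STAT3 luciferase reporter / Incubation: compound pre-incubation 1 h before IL-6, then 6 h stimulation at 37 °C / Control set: IL-6-only high control / Read-out: % activation relative to IL-6 control / Probe or stimulus: Interleukin-6, 33 ng/mL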
STAT3 blocker = IL-6 driven STAT3 reporter inhibitors, primary screen, U3A cells, luciferase, luminescence, MLSCN library; IL-6 STAT3-luciferase reporter; host cell line lacks STAT1; 190,000 compounds, 0.89% hits; inhibition, % at 5.5 µM;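 active means inhibition above the mean inhibition across all screened compounds plus 3 SD, cut at about 44% in these data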
FLuc inhib CS = firefly luciferase enzyme inhibitors, primary screen, artefact control for luciferase-based inhibitor screens, biochemical, luminescence, ATPLite; Luciferin 4-monooxygenase (Photinus pyralis), P08659; 10 min; inhibition, % at 10 µM; 200,000 compounds, 1.5% hits;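 active means inhibition above about 50% when tested at 10 µM, limit read from the data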
Each line names hits and unclear results; the compound was inactive in the other large screens. In the library only some 4.9% were active in any assay of this set; here they are far more common.

CCCCN1CCc2c([nH]c3ccc(C)cc23)C1=O	STAT1 act 151
CC(=O)Nc1ccc(/C=N/N2C(C)CCCC2C)cc1 (stereo not given)	none
O=C(c1ccc(Cn2c(=S)[nH]c3ccc(Br)cc3c2=O)cc1)N1CCN(C2CCCCC2)CC1	none
COc1cc(OC)c(OC)cc1CN1CCN(Cc2cccn2C)CC1	none
O=C(Nc1ccccc1)OCc1cncs1	none
CN(C)c1ccc(N=Nc2ccccc2C(=O)OCC(=O)Nc2ccccc2C(F)(F)F)cc1	none
CC(=O)c1c(C)[nH]c(C(=O)OCc2ccccc2)c1C	STAT1 act 141.6
CCOc1ccc2c(c1)sc(=NC(=O)C1CC1)n2C	STAT1 act 150
COc1cccc(-c2nc3ccc([N+](=O)[O-])cc3o2)c1	STAT1 act 136
CCc1ccc2nc3nc(C)cc(C)c3c(N)c2c1	STAT1 act 136
Clc1ccc(-n2nnc(-c3cccnc3Cl)n2)cc1Cl	STAT1 act 135.4 (no result: STAT3 act, STAT3 blocker)
O=C(Nc1cccc2ccccc12)/C(Cl)=C/c1ccccc1	none
CCOC(=O)Cn1c2c(c(=N)c3ccccc31)CCC2	none
Cc1cc(C2=NNC(=NC3CC3)SC2)c(C)n1-c1ccccc1	STAT1 inh 91, STAT3 blocker 105, FLuc inhib CS 97
CCCCNc1ncnc2c1cnn2-c1ccccc1	STAT1 act 134.2
COc1ccc2c(c1)CCCC21NC(=O)N(CC(=O)NC(=O)NCc2ccccc2)C1=O (stereo not given)	none
Cc1cccc(/C(N)=N/OC(=O)Cc2cccs2)c1	STAT1 act 131.9
COc1cc(-c2nc(-c3cccc(C)c3)no2)cc(OC)c1OC	none
Nc1nc(-c2ccc(C(=O)O)cc2)cs1	none
CCc1ccc(N2CC(C(=O)Nc3cc(C)on3)CC2=O)cc1 (stereo not given)	none
COc1ccc2[nH]c(=O)c(CN(CCc3ccccc3)C(C)=O)cc2c1	none
O=C(Nc1nnc(-c2ccccc2Cl)o1)c1cc2cc([N+](=O)[O-])ccc2s1	none
CS(=O)(=O)N1CCc2cc(NC(=O)c3ccc(Cl)cc3Cl)ccc21	STAT1 act 129
Cc1cc(C)nc(N/N=C/c2ccc3c(c2)OCCO3)n1	none
COC(=O)c1nnn(CC(=O)NC(=O)Nc2cccc(Cl)c2C)c1C(=O)OC	none
Cc1ccc(C(=O)N/C(=C\c2ccco2)C(=O)NCCCn2ccnc2)cc1C	none
Cc1cc(=O)oc2ccc(OCC(=O)N3CCC(C)CC3)cc12	STAT3 act 135
S=C(Nc1ccc(Cl)cc1)N1CCCCC1	none
COc1c(O)ccc(/C=C(\C#N)c2nc3ccccc3[nH]2)c1[N+](=O)[O-]	STAT1 act 134
CN(C)c1ccc(N=Nc2ccccc2C(=O)OCC(=O)N2CCCC2)cc1	FLuc inhib CS 69.9
Cc1cc(=O)oc2cc(NC(=O)c3cc4ccccc4o3)ccc12	none
CCOC(=O)c1cccc(NC(=O)c2cccnc2)c1	none
Cc1ccc(NC(=O)c2ccc(OC(=O)c3cc4ccccc4o3)cc2)cc1	STAT1 act 134.5
Oc1ccc(/C=C/c2ccc3ccccc3n2)cc1	STAT1 inh 72, STAT3 blocker 102, FLuc inhib CS 86
O=S(=O)(Cc1cc(-c2ccccc2)no1)c1ccccc1	STAT1 act 129.1
CCCNC(=O)c1oc2ccc3c(c2c1C)C(=O)CC(C)(C)O3	STAT1 act 144.9, FLuc inhib CS 75.9
O=C(Cc1ccc(Cl)cc1)Nc1ccc(N2CCN(C(=O)c3ccco3)CC2)cc1	none
C(=N\Nc1ccc2ccccc2n1)/c1ccc2c(c1)OCCO2	STAT1 inh 89, STAT3 blocker 108, FLuc inhib CS 93
Cc1nn(-c2ccccc2)c(C)c1/C=C/C(=O)OCC(=O)N(C)C1CCS(=O)(=O)C1 (stereo not given)	none
CCN1CCN(c2ccc(NC(=O)c3ccccc3F)cc2Cl)CC1	STAT1 act 132
CC1CN(C(=O)c2ccccc2)c2ccccc2NC1=O (stereo not given)	none
COc1ccccc1CC(=O)NCC(c1ccco1)N1CCCCC1 (stereo not given)	none
COc1ccccc1-c1nc(-c2cccc(C)c2)no1	STAT1 act 150
N#Cc1c(/N=C/c2ccco2)sc2c1CCCCC2	STAT1 act 138, FLuc inhib CS 94
O=C(COc1nncc2ccccc12)Nc1ccc(F)c(F)c1	none
O=C(/C=C/c1cccs1)N1CCc2ccccc21	STAT1 act 134, FLuc inhib CS 92
COc1ccccc1-c1cc(SC)c(C#N)c(=O)o1	STAT1 act 132.9
Oc1c(C=Nc2cccnc2)sc2ccccc12	FLuc inhib CS 69.9
Cc1ccc(C(=O)Nc2cc3ccccc3oc2=O)cc1	STAT1 inh 93.9, STAT3 blocker 105.6, FLuc inhib CS 86.6
O=C(O/N=C1\CCCc2ccccc21)c1cccc(Cl)c1	none
CCOC(=O)C(=O)c1c(-c2ccc(C)cc2)nc2ccccn12	none
Nc1cccc(-c2nc3ccc(N)cc3s2)c1	FLuc inhib CS 93
CCOc1ccc(/C=N/NC(=O)c2ccc(Cn3cc([N+](=O)[O-])cn3)o2)cc1	none
O=C(Nc1ncccc1Cl)c1ccc2c(c1)OCCO2	STAT1 act 137.8
COc1ccc(C2=Nn3c([n+](C)c4ccccc43)SC2)cc1	STAT1 inh 35
COc1ccc(NC(=O)c2cc3c(s2)CCC(C)C3)cc1S(=O)(=O)N1CCOCC1 (stereo not given)	none
CCC(=O)c1ccc(OCC(=O)O)cc1	none
Cc1ccc(C(=O)c2cc3c(cc2[N+](=O)[O-])OCCO3)cc1	none
C[C@H](NC(=O)c1ccccc1Cl)C(=O)NCc1cccs1	none
O=C(NCCOc1ccccc1Cl)c1cc(F)c(F)cc1Cl	STAT1 act 130
Cn1c(CN2CCCC2)nc2cc(NC(=O)c3ccc(Cl)cc3)ccc21	STAT1 act 146
O=c1oc(Nc2cccc(F)c2)nc2ccccc12	none
COc1ccc(-c2ccc(SCC(=O)Nc3nnc(C)s3)nn2)cc1	FLuc inhib CS 63.8
COc1cc(NC(=S)NCCN2CCOCC2)cc(OC)c1	none
O=c1cc(-c2ccncc2)oc2ccccc12	none
O=C(N/N=C/C=C\c1ccco1)c1cccs1	STAT1 act 130
